Drawing on ChEMBL document CHEMBL1152931, “Glycogen phosphorylase inhibitory effects of 2-oxo-1,2-dihydropyridin-3-yl amide derivatives” (Bioorg Med Chem, 2009), this text covers inhibition and IC50 for 48 compounds.

In experiment [1] the target is T1, Glycogen phosphorylase, muscle form (Oryctolagus cuniculus) (UniProt P00489).
T1 sequence (whole entry): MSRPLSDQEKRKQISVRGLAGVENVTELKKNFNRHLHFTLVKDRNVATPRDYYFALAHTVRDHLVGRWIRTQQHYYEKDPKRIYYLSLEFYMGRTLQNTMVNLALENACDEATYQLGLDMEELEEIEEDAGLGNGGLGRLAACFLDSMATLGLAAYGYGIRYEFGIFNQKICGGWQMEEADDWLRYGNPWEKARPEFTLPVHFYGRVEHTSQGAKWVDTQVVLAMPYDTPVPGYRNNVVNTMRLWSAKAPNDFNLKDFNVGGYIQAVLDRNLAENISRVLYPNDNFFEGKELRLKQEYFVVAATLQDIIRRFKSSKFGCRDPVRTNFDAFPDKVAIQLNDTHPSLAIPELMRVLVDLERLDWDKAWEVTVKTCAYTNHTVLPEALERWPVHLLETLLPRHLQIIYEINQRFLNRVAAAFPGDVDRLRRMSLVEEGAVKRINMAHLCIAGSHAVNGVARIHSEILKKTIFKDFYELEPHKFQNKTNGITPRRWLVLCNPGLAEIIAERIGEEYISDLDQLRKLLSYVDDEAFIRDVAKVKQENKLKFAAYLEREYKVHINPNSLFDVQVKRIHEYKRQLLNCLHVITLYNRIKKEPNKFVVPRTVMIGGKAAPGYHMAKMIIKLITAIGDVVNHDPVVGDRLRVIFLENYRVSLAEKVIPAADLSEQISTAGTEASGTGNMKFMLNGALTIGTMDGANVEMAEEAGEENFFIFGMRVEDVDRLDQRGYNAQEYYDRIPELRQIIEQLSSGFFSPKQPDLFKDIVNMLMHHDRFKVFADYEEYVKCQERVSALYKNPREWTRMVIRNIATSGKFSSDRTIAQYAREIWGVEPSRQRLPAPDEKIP
Nature of the experiment: Inhibition of rabbit muscle glycogen phosphorylase at 222 uM. In short, it runs like this: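 Rabbit muscle glycogen phosphorylase a at 0.475 µg/mL, assayed in the glycogen-synthesis direction. Run 30 min at 22 °C. Compounds added in 14% DMSO. Released phosphate read at 620 nm by malachite green/ammonium molybdate in 1 M HCl. Duplicates on two occasions, averaged.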

For experiment [2], the target named is T2, Glycogen phosphorylase, muscle form (Oryctolagus cuniculus, UniProt P00489).
T2 sequence (P00489 whole entry): T1 sequence (whole entry)
As to the kind of experiment: Inhibition of rabbit muscle glycogen phosphorylase.

The target of experiment [3] is T1, Glycogen phosphorylase, muscle form (Oryctolagus cuniculus). The settings on record: 111 uM.

Where only a bound is given, the exact number is not on record here.

The inhibition is the drop in the measured response relative to a control, in per cent. Read a low inhibition as little suppression. Turning to `CC(=O)Nc1cccn(CC(=O)NCCO)c1=O`, the inhibition in experiment [1] is less than 20%.
On to `O=C(Nc1cccn(CC(=O)N2CCCC2)c1=O)c1ccccc1`, for which the inhibition in experiment [1] was less than 20%.
`O=C(Cn1cccc(NCc2ccccc2)c1=O)N1CCCC1` showed an inhibition in experiment [1] of less than 20%.
`CCCNC(=O)Cn1cccc(NC(C)=O)c1=O` yielded an inhibition in experiment [1] of less than 20%.
In turn, `O=C(Cn1cccc(NC(=O)c2ccccc2)c1=O)NCc1ccccc1` displayed an inhibition in experiment [1] of less than 20%.
Still for that read-out and setting: in the case of `O=C(Cn1cccc(NC(=O)c2ccccc2)c1=O)N[C@@H](CO)Cc1ccccc1` it was less than 20%.
Compound `CCCNC(=O)Cn1cccc(NCc2ccccc2)c1=O` gave an inhibition in experiment [1] of less than 20%.
On the same count and under the same terms, in the case of `CCOC(=O)Cn1cccc(NCc2ccccc2)c1=O` it was less than 20%.
By IC50 is commonly meant the concentration that gives 50% inhibition. A high value points to weaker potency in that assay. As for `CCCNc1cccn(CC(=O)NCc2ccc(Cl)c(Cl)c2)c1=O`, the IC50 in experiment [2] is 1770 µM. The compound further yielded an inhibition in experiment [1] of 40%.
`O=C(Cn1cccc(NC(=O)c2ccccc2)c1=O)N[C@H](CO)Cc1ccccc1` registered an inhibition in experiment [1] of less than 20%.
On the same count and under the same terms, in the case of `NCCNC(=O)Cn1cccc(NC(=O)c2ccccc2)c1=O` it was less than 20%; in that of `CCCNc1cccn(CC(=O)OCC)c1=O`, less than 20%.
`O=C(Cn1cccc(NC(=O)c2ccccc2)c1=O)NCc1ccccn1` gave an inhibition in experiment [1] of less than 20%.
For the compound `O=C(Cn1cccc(NCc2ccccc2)c1=O)NCc1ccccc1`, in experiment [2], half-maximal inhibition (IC50) required 34.2 µM. In experiment [3], this compound had an inhibition of 96%.
Regarding `O=C(Cn1cccc(NCc2ccccc2)c1=O)NCc1ccc(Cl)c(Cl)c1`, in experiment [2], the IC50 was determined as 6.3 µM. The compound also showed an inhibition in experiment [1] of 94%.
Take `CCOC(=O)Cn1cccc(NC(=O)c2ccccc2)c1=O`: the inhibition in experiment [1] was less than 20%.
In turn, `O=C(Cn1cccc(NC(=O)c2ccccc2)c1=O)NCCN1CCCCC1` came in with an inhibition in experiment [1] of less than 20%.
In experiment [1], `O=C(Cn1cccc(NCc2ccccc2)c1=O)N[C@H](CO)Cc1ccccc1` yielded an inhibition of 94%.
Still for that read-out and setting: in the case of `CCNC(=O)Cn1cccc(NC(=O)c2ccccc2)c1=O` it was less than 20%; in that of `NS(=O)(=O)c1ccc(CCNC(=O)Cn2cccc(NC(=O)c3ccccc3)c2=O)cc1`, less than 20%.
Compound `CCCNc1cccn(CC(=O)NCc2ccccc2)c1=O` had an IC50 in experiment [2] of 343 µM. The compound further gave an inhibition in experiment [1] of 80%.
In experiment [2], `CC(=O)Nc1cccn(CC(=O)NCc2ccc(Cl)c(Cl)c2)c1=O` yielded a 50% inhibitory concentration (IC50) of 372 µM. The compound also yielded an inhibition in experiment [1] of 45%.
As to `CC(C)(CO)NC(=O)Cn1cccc(NC(=O)c2ccccc2)c1=O`, the inhibition in experiment [1] was less than 20%.
Still for that read-out and setting: in the case of `O=C(Cn1cccc(NC(=O)c2ccccc2)c1=O)N[C@H](CO)c1ccccc1` it was less than 20%; in that of `O=C(Cn1cccc(NC(=O)c2ccccc2)c1=O)NN1CCOCC1`, less than 20%.
Regarding `O=C(Cn1cccc(NCc2ccccc2)c1=O)N[C@H](CO)c1ccccc1`, in experiment [2], the IC50 stood at 120 µM. This compound returned an inhibition in experiment [1] of 40%.
As to `O=C(Cn1cccc(NC(=O)c2ccccc2)c1=O)NCCCN1CCOCC1`, the inhibition in experiment [1] is less than 20%.
`CCCCNC(=O)Cn1cccc(NC(=O)c2ccccc2)c1=O`: the inhibition in experiment [1] is less than 20%.
The same measure, in the same setting: in the case of `CC(=O)Nc1cccn(CC(=O)NCc2ccccc2)c1=O` it was less than 20%.
The compound `CC(=O)Nc1cccn(CC(=O)N2CCCC2)c1=O` registered an inhibition in experiment [1] of less than 20%.
As to `O=C(Cn1cccc(NC(=O)c2ccccc2)c1=O)NCc1ccc(Cl)c(Cl)c1`, the IC50 in experiment [2] worked out at 162 µM. The compound further registered an inhibition in experiment [1] of 45%.
`CC(=O)Nc1cccn(CC(=O)NC(C)C)c1=O` had an inhibition in experiment [1] of less than 20%.
In the case of `O=C(Cn1cccc(NCc2ccccc2)c1=O)NCc1ccccn1`, the inhibition in experiment [1] is less than 20%.
As for `CC(C)NC(=O)Cn1cccc(NCc2ccccc2)c1=O`, the inhibition in experiment [1] was less than 20%.
`O=C(Cn1cccc(NC(=O)c2ccccc2)c1=O)NCCO`: the inhibition in experiment [1] is less than 20%.
In turn, `COc1ccccc1CNC(=O)Cn1cccc(NCc2ccccc2)c1=O` came in with an IC50 in experiment [2] of 308 µM. The compound further yielded an inhibition in experiment [1] of 38%.
In turn, `CCCNc1cccn(CC(=O)N2CCCC2)c1=O` yielded an inhibition in experiment [1] of less than 20%.
Consider `O=C(Cn1cccc(NCc2ccccc2)c1=O)NC1CCN(Cc2ccccc2)CC1`, for which, in experiment [2], the IC50 worked out at 813 µM. In experiment [1], the inhibition was 45%.
As to `CCCNC(=O)Cn1cccc(NCCC)c1=O`, the inhibition in experiment [1] is less than 20%.
Consider `O=C(Nc1cccn(CC(=O)N2CCCCC2)c1=O)c1ccccc1`, for which, in experiment [1], the inhibition was less than 20%.
Turning to `CC(C)CNC(=O)Cn1cccc(NC(=O)c2ccccc2)c1=O`, the inhibition in experiment [1] was less than 20%.
`O=C(Cn1cccc(NC(=O)c2ccccc2)c1=O)NC1CCN(Cc2ccccc2)CC1` had an inhibition in experiment [1] of less than 20%.
The same measure, in the same setting: in the case of `COCCCNC(=O)Cn1cccc(NC(=O)c2ccccc2)c1=O` it was less than 20%.
In experiment [1], `O=C(Nc1cccn(CC(=O)N2CCOCC2)c1=O)c1ccccc1` had an inhibition of less than 20%.
Regarding `CC(=O)Nc1cccn(CC(=O)NC2CCCCC2)c1=O`, the inhibition in experiment [1] was less than 20%.
`CCOC(=O)Cn1cccc(NC(C)=O)c1=O`: in experiment [1], the inhibition is less than 20%.
The same measure, in the same setting: in the case of `CCCNC(=O)Cn1cccc(NC(=O)c2ccccc2)c1=O` it was less than 20%.
The compound `CC(C)NC(=O)Cn1cccc(NC(=O)c2ccccc2)c1=O` showed an inhibition in experiment [1] of less than 20%.
